Experimental data published in ChEMBL document CHEMBL1914454, “Novel N-linked aminopiperidine inhibitors of bacterial topoisomerase type II: broad-spectrum antibacterial agents with reduced hERG activity” (J Med Chem, 2011).
In brackets after ≈: the same amount, converted by molar mass.

Columns and labels:
Streptococcus pneumoniae = test: Antibacterial activity against penicillin-susceptible Streptococcus pneumoniae D39 after 18 to 24 hrs by broth microdilution method; type: functional
In short: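 CLSI broth microdilution in 2.2% (w/v) Mueller Hinton broth with 0.65% (v/v) lysed horse blood. Compounds diluted from DMSO to 2% DMSO final, 11 doubling dilutions from 64 to 0.06 μg/mL. Incubated at 35 °C for 18−24 h; read at 620 nm.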

[1] = Inhibition of Escherichia coli ATPase activity of topoisomerase 4 ParC/ParE subunit assessed as reduction in inorganic phosphate production after 24 hrs by ammonium molybdate/malachite-green based assay
In short: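 Each reaction contained 0.5 nM each of E. coli ParC and ParE, 0.16 mM ATP and 0.005 mg/mL sheared salmon sperm DNA in 20 mM Tris pH 8.0 with 50 mM ammonium acetate, 8.0 mM MgCl₂, 0.5 mM EDTA, 5 mM DTT, 2.5% glycerol and 0.005% Brij-35. Compound dilution series; 24 h at room temperature. Quenched with malachite green; absorbance read at 650 nm. IC50 is the mean of three replicate experiments.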

[2] = Fraction unbound in human plasma at 10 uM after 16 hrs by equilibrium dialysis
Pseudomonas aeruginosa = test: Antibacterial activity against Pseudomonas aeruginosa PAO1 after 18 to 24 hrs by broth microdilution method; type: functional
In short: (§1)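 Broth microdilution following CLSI guidelines in Mueller Hinton broth. Compounds in DMSO, diluted to 2% DMSO final, 11 doubling dilutions from 64 to 0.06 μg/mL. Incubated at 35 °C for 18−24 h; growth read by absorbance at 620 nm.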

[3] = Octanol-phosphate buffer partition coefficient, log D of the compound at pH 7.4 by LC/MS/UV analysis; conditions: octanol/phosphate buffer
Staphylococcus aureus = test: Antibacterial activity against methicillin-susceptible Staphylococcus aureus after 18 to 24 hrs by broth microdilution method; type: functional; in short: as §1
Escherichia coli = test: Antibacterial activity against Escherichia coli W3110 after 18 to 24 hrs by broth microdilution method; type: functional; conditions: K-12 substr. W3110; in short: as §1
[4] = biological target: Voltage-gated inwardly rectifying potassium channel KCNH2 (Homo sapiens, UniProt Q12809); test: Inhibition of human ERG by ionworks HT assay
Voltage-gated inwardly rectifying potassium channel KCNH2, sequence (Q12809 whole entry): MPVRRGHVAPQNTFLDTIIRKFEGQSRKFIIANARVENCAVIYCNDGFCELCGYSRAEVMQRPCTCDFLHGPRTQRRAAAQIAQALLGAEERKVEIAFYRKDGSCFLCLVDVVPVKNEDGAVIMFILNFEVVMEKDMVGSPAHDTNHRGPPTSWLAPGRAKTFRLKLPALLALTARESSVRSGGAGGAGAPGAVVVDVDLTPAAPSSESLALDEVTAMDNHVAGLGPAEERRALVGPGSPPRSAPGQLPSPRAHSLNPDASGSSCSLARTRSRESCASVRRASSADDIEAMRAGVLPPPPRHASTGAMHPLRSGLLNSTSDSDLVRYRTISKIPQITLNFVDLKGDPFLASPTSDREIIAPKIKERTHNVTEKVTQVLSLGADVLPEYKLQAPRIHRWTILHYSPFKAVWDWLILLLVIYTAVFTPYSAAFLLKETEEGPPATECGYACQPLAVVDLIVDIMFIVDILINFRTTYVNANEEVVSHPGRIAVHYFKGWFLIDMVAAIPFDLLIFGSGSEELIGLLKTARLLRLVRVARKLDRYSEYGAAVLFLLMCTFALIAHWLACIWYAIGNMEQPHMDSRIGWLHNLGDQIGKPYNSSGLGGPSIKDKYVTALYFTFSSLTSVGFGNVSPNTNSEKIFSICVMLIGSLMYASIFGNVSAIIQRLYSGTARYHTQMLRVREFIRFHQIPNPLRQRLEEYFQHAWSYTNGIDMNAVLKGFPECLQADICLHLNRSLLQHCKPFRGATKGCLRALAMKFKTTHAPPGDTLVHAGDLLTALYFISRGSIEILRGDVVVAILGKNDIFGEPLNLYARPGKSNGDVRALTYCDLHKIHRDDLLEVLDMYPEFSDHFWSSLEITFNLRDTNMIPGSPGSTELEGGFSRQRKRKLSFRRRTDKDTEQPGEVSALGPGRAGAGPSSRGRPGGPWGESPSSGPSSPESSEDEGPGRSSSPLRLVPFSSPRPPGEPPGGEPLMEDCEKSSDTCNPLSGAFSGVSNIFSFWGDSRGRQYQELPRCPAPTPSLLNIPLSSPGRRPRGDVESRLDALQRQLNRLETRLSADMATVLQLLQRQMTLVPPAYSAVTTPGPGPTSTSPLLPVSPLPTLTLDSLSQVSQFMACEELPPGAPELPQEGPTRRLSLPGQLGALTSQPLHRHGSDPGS

| SMILES | MIC (Streptococcus pneumoniae) [µg/mL] | IC50 [1] [µM] | fraction unbound at 16 h, 10 µM [2] | MIC (Pseudomonas aeruginosa) [µg/mL] | logD [3] | MIC (Staphylococcus aureus) [µg/mL] | MIC (Escherichia coli) [µg/mL] | IC50 [4] [µM] |
| --- | --- | --- | --- | --- | --- | --- | --- | --- |
| COc1ccc2ncc(F)c(CCN3CCC(NCc4cc5c(cn4)OCCO5)CC3)c2n1 | < 0.07 | 0.0013 | 0.17 | 4 (≈ 8.82 µM) | 1.46 | < 0.01 | 0.13 (≈ 0.287 µM) |  |
| COc1ccc2ccc(=O)n(CCN3CCC(NCc4cc5c(cn4)OCCO5)CC3)c2c1 | 0.06 (≈ 0.133 µM) | 0.022 | 0.31 | > 8 | 1.32 | 0.03 (≈ 0.0666 µM) | 1.5 (≈ 3.33 µM) | 34 |
| O=C1COc2ccccc2N1CCN1CCC(NCc2cc3c(cn2)OCCO3)CC1 | 4 (≈ 9.42 µM) | 0.1 | 0.26 | > 8 | 1.04 | 2 (≈ 4.71 µM) | 8 (≈ 18.8 µM) |  |
| COc1ccc2c(c1)N(CCN1CCC(NCc3cc4c(cn3)OCCO4)CC1)C(=O)CS2 | > 8 |  | 0.09 | > 8 |  | 8 (≈ 17 µM) | > 8 |  |
| COc1ncc2ncc(=O)n(CCN3CCC(NCc4cc5c(cn4)OCCO5)CC3)c2n1 | 0.25 (≈ 0.551 µM) | 0.028 | 0.96 | > 8 | 0.14 | 0.25 (≈ 0.551 µM) | 2 (≈ 4.41 µM) | 81 |
| COc1ccc2c(c1)N(CCN1CCC(NCc3ccc4c(n3)NC(=O)CO4)CC1)C(=O)OC2 | 0.5 (≈ 1.07 µM) | 0.0044 | 0.26 | 4 (≈ 8.56 µM) | 0.5 | 1 (≈ 2.14 µM) | 0.5 (≈ 1.07 µM) | 42 |

The next lines start with results.

| MIC (Streptococcus pneumoniae) [µg/mL] | IC50 [1] [µM] | fraction unbound at 16 h, 10 µM [2] | MIC (Pseudomonas aeruginosa) [µg/mL] | logD [3] | MIC (Staphylococcus aureus) [µg/mL] | MIC (Escherichia coli) [µg/mL] | SMILES | IC50 [4] [µM] |
| --- | --- | --- | --- | --- | --- | --- | --- | --- |
| 0.03 (≈ 0.0663 µM) | 0.0015 | 0.47 | 4 (≈ 8.84 µM) | 0.83 | 0.02 (≈ 0.0442 µM) | 0.25 (≈ 0.552 µM) | COc1ccc2ncc(=O)n(CCN3CCC(NCc4cc5c(cn4)OCCO5)CC3)c2n1 |  |
| 0.25 (≈ 0.552 µM) | 0.013 | 0.27 | > 8 | 0.2 | 0.13 (≈ 0.287 µM) | 2 (≈ 4.42 µM) | COc1ncc2ccc(=O)n(CCN3CCC(NCc4cc5c(cn4)OCCO5)CC3)c2n1 | 206 |
| 1 (≈ 2.21 µM) | 0.028 | 0.17 | > 8 | 0.68 | 1 (≈ 2.21 µM) | 8 (≈ 17.7 µM) | COc1cc2c(ccc(=O)n2CCN2CCC(NCc3cc4c(cn3)OCCO4)CC2)cn1 |  |
| 0.05 (≈ 0.111 µM) | 0.002 | 0.31 | > 8 | 1.16 | 0.02 (≈ 0.0443 µM) | 0.5 (≈ 1.11 µM) | COc1ccc2ccc(=O)n(CCN3CCC(NCc4cc5c(cn4)OCCO5)CC3)c2n1 | 40 |
